From ChEMBL document CHEMBL2380281, “Synthesis of proline analogues as potent and selective cathepsin S inhibitors” (Bioorg Med Chem Lett, 2013)

What was measured:
Cathepsin S = Cathepsin S (Homo sapiens, UniProt P25774); assay: Inhibition of human cathepsin-S
Cathepsin K = target: T1, Cathepsin K (Homo sapiens, UniProt P43235); assay: Inhibition of human cathepsin-K
T1 sequence (P43235 whole entry): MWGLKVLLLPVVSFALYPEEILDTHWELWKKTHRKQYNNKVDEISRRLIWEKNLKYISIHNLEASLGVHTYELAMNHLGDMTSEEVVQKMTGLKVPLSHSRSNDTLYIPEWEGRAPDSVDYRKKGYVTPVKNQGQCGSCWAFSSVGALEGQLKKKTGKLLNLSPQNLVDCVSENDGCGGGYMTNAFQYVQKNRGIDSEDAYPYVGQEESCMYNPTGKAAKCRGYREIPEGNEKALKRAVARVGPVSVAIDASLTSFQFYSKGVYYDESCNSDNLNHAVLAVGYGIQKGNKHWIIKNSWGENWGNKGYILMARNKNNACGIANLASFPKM
In short: (§1)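 Human cathepsin B and K activity measured with a SensoLyte 520 cathepsin activity assay kit; LHVS as pan-cathepsin positive control.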

Cathepsin B = Cathepsin B (Homo sapiens, UniProt P07858); assay: Inhibition of human cathepsin-B; in short: as §1

Chain of Cathepsin S (P25774 whole entry): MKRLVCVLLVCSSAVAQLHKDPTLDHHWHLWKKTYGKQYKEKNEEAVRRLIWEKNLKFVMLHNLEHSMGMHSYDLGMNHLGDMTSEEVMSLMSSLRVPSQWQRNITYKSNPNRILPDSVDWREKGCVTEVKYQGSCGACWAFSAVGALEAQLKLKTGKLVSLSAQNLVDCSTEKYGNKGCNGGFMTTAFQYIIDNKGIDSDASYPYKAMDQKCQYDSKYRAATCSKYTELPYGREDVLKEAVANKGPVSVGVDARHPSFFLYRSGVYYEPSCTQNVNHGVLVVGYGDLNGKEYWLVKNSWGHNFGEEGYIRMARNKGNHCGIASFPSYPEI

Row | Structure (SMILES) | IC50 (Cathepsin S) | IC50 (Cathepsin K) | IC50 (Cathepsin B)
1 | CCC(NC(=O)[C@@H]1C[C@@H](S(=O)(=O)CC)CN1C(C)=O)C(=O)c1nc2ccccc2o1 (some centres not stated) | > 100 nM |  | 
2 | CCC(NC(=O)[C@@H]1C[C@@H](Oc2ccccc2)CN1C(C)=O)C(=O)c1nc2ccccc2o1 (some centres not stated) | > 1000 nM |  | 
3 | CCC(NC(=O)[C@@H]1C[C@@H]([S@](=O)c2ccccc2)CN1C(C)=O)C(=O)c1nc2ccccc2o1 (some centres not stated) | 83.7 nM |  | 
4 | CCC(NC(=O)[C@@H]1C[C@@H](S(=O)(=O)c2ccccc2)CN1c1ccccc1)C(=O)c1nc2ccccc2o1 (some centres not stated) | 12.4 nM |  | 
5 | CC[C@@H](NC(=O)[C@@H]1C[C@@H](S(=O)(=O)c2ccccc2)CN1C(C)=O)C(=O)c1nc2ccccc2o1 | 4.3 nM |  | 
6 | CC(=O)N1C[C@H](S(=O)(=O)c2ccccc2)C[C@H]1C(=O)NC(C)C(=O)c1nc2ccccc2o1 (some centres not stated) | 18.1 nM |  | 
7 | CCC(NC(=O)[C@@H]1C[C@@H](S(=O)(=O)c2ccccc2)CN1C(=O)c1cccnc1)C(=O)c1nc2ccccc2o1 (some centres not stated) | 3.5 nM |  | 
8 | O=C(CNC(=O)[C@@H]1C[C@@H](S(=O)(=O)c2ccccc2)CN1C(=O)C1CCCCC1)c1nc2ccccc2o1 | 36.6 nM |  | 

Molecules with a lower IC50 (Cathepsin S), results first:

Row | IC50 (Cathepsin S) | IC50 (Cathepsin K) | IC50 (Cathepsin B) | Structure (SMILES)
9 | 3.3 nM |  |  | CCC(NC(=O)[C@@H]1C[C@@H](S(=O)(=O)c2ccccc2)CN1C(=O)CCOC)C(=O)c1nc2ccccc2o1 (some centres not stated)
10 | 3.3 nM |  |  | CCC(NC(=O)[C@@H]1C[C@@H](S(=O)(=O)c2ccccc2)CN1C(=O)c1ccncc1)C(=O)c1nc2ccccc2o1 (some centres not stated)
11 | 3.3 nM | > 10000 nM | > 10000 nM | CCC(NC(=O)[C@@H]1C[C@@H](S(=O)(=O)c2ccccc2)CN1C(=O)C1CCCCC1)C(=O)c1nc2ccccc2o1 (some centres not stated)
12 | 3.2 nM |  |  | CCC(NC(=O)[C@@H]1C[C@@H](S(=O)(=O)c2ccc(-n3cccn3)cc2)CN1C(C)=O)C(=O)c1nc2ccccc2o1 (some centres not stated)
13 | 1.1 nM | > 1000 nM | > 1000 nM | CCC(NC(=O)[C@@H]1C[C@@H](S(=O)(=O)c2ccccc2)CN1C(=O)c1cccc(Cl)c1)C(=O)c1nc2ccccc2o1 (some centres not stated)
14 | 1.9 nM | 4 nM | 3 nM | CC(C)C[C@@H](NC(=O)N1CCOCC1)C(=O)N[C@@H](/C=C/S(=O)(=O)c1ccccc1)CCc1ccccc1
15 | 3.2 nM |  |  | CCC(NC(=O)[C@@H]1C[C@@H](S(=O)(=O)c2ccc(F)cc2)CN1C(C)=O)C(=O)c1nc2ccccc2o1 (some centres not stated)
16 | 2 nM |  |  | CCC(NC(=O)[C@@H]1C[C@@H](S(=O)(=O)c2ccccc2)CN1C(=O)c1ccc(Cl)cc1)C(=O)c1nc2ccccc2o1 (some centres not stated)
